pKi: −log10 of the molar value.
Legend:
[1] = test system: Mus musculus; assay: Effect on locomotor activity in Swiss Albino mouse assessed as number of crossings in 6 mins at 20 mg/kg administered 30 mins before the test; format: functional
Procedure, shortened: (§1)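 Male Albino Swiss mice given compound ip (1% Tween 80, 10 ml/kg) 30 min before placement singly in plastic cages in a multichannel photobeam activity monitor; ambulation crossings counted over the first 6 min and over a 30 min session. n = 9-10 per group; ANOVA then Dunnett's test.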

[2] = test system: Mus musculus; assay: Effect on locomotor activity in Swiss Albino mouse assessed as number of crossings in 30 mins at 20 mg/kg administered 30 mins before the test; format: functional; procedure, shortened: as §1
[3] = test system: Mus musculus; assay: Antidepressant activity in Swiss Albino mouse assessed as immobility time during final 4 mins of 6 mins session at 10 mg/kg administered 30 mins before the test by forced-swimming test; format: functional
Procedure, shortened: (§2)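 Male Albino Swiss mice (24–28 g), compound given ip in 1% aqueous Tween 80 (10 ml/kg), 30 min before test. Mouse placed singly in glass cylinder (25 cm high, 10 cm diameter) holding 6 cm water at 23–25 °C for 6 min; immobility (floating, only small head-keeping movements) timed over last 4 min. n = 9-10 per group; one-way ANOVA then Dunnett's test.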

[4] = test system: Mus musculus; assay: Antidepressant activity in Swiss Albino mouse assessed as immobility time during final 4 mins of 6 mins session at 20 mg/kg administered 30 mins before the test by forced-swimming test; format: functional; procedure, shortened: as §2
[5] = test system: Mus musculus; assay: Effect on locomotor activity in Swiss Albino mouse assessed as number of crossings in 30 mins at 10 mg/kg administered 30 mins before the test; format: functional; procedure, shortened: as §1
[6] = test system: Mus musculus; assay: Effect on locomotor activity in Swiss Albino mouse assessed as number of crossings in 30 mins at 1 mg/kg administered 30 mins before the test; format: functional; procedure, shortened: as §1
[7] = test system: Rattus norvegicus; assay: Effect on lower lip retraction in Wistar rat at 0.1 mg/kg; format: functional
Procedure, shortened: (§3)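 Male Wistar rats (290–310 g) dosed ip in 1% Tween 80 (2 ml/kg), caged singly; lower lip retraction scored 15, 30 and 45 min after dosing as 0 (incisors not visible), 0.5 (partly) or 1 (completely visible), totals up to 3 per rat. n = 6 per group; one-way ANOVA followed by Dunnett's test.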

[8] = test system: Rattus norvegicus; assay: Effect on lower lip retraction in Wistar rat at 0.3 mg/kg; format: functional; procedure, shortened: as §3
[9] = test system: Rattus norvegicus; assay: Effect on lower lip retraction in Wistar rat at 1 mg/kg; format: functional; procedure, shortened: as §3
[10] = test system: Rattus norvegicus; assay: Effect on 8-OH-DPAT-induced lower lip retraction in Wistar rat at 0.1 mg/kg; format: functional
[11] = test system: Mus musculus; assay: Anxiolytic activity in Swiss Albino mouse assessed as number of punished crossings for 60 secs at 5 mg/kg administered 30 mins before the test by four-plate test; format: functional
Procedure, shortened: (§4)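 Male Albino Swiss mice dosed ip (1% aqueous Tween 80, 10 ml/kg) 30 min beforehand. Opaque box floored with four metal plates; 15 s free exploration, then each plate-to-plate crossing triggers a 0.5 s, 120 V floor shock, with no new shock for 3 s if running continues. Punished crossings counted over 60 s; n = 9-10, ANOVA plus Dunnett's test.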

[12] = test system: Mus musculus; assay: Anxiolytic activity in Swiss Albino mouse assessed as number of punished crossings for 60 secs at 0.3 mg/kg administered 30 mins before the test by four-plate test; format: functional; procedure, shortened: as §4
[13] = test system: Mus musculus; assay: Anxiolytic activity in Swiss Albino mouse assessed as number of punished crossings for 60 secs at 1 mg/kg administered 30 mins before the test by four-plate test; format: functional; procedure, shortened: as §4
[14] = target: T1, 5-hydroxytryptamine receptor 1A (Rattus norvegicus, UniProt P19327); assay: Displacement of [3H]8-OH-DPAT from 5HT1A in rat hippocampal membranes; format: cell membranes, Hippocampus, Membrane
T1 sequence (P19327 whole entry): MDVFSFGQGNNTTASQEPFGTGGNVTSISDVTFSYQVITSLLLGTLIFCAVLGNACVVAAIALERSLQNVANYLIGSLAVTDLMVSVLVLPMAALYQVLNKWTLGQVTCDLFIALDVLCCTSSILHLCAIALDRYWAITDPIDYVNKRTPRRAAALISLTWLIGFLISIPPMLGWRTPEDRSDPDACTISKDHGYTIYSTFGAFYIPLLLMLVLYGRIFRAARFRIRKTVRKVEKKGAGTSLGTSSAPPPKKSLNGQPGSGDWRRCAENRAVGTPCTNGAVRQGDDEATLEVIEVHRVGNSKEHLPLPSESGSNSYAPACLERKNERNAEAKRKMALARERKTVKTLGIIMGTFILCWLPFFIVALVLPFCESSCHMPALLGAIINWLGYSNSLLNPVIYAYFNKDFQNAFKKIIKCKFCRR
Procedure, shortened: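 Rat hippocampal membranes, [3H]-8-OH-DPAT as radioligand, 5-HT defining nonspecific binding. 7–9 drug concentrations run in triplicate, at least three separate experiments. Filtration through GF/B filters with three ice-cold buffer washes, scintillation counting. Ki from non-linear regression of binding isotherms via Cheng-Prusoff equation.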

[15] = target: D(2) dopamine receptor (Rattus norvegicus, UniProt P61169); assay: Displacement of [3H]spiperone from dopamine D2 receptor in rat striatal membranes; format: cell membranes, Membrane
Sequence of D(2) dopamine receptor (P61169 whole entry): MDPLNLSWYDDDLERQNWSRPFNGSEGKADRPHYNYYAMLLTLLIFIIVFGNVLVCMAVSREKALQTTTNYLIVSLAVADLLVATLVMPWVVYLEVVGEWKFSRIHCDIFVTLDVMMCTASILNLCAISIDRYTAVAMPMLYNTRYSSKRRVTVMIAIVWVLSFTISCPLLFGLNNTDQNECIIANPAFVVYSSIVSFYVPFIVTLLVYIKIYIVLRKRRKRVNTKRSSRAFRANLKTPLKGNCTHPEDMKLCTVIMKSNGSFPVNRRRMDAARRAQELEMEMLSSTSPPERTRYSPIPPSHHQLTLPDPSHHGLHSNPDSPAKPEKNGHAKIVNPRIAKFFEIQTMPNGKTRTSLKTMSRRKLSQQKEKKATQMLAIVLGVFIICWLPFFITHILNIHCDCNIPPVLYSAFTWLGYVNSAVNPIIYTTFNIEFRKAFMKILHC
Procedure, shortened: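 Competition binding on rat striatal membranes using [3H]-spiperone, butaclamol for nonspecific binding; filtration through GF/B filters and scintillation counting. Run at two compound concentrations, each in triplicate, and affinity expressed as estimated Ki.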

[16] = Displacement of [3H]prazosin from adrenergic alpha1 receptor in rat cortical membranes; format: cell membranes, Membrane
Procedure, shortened: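 Rat cortical membranes with [3H]-prazosin; phentolamine defines nonspecific binding. 7–9 drug concentrations in triplicate, at least three separate experiments; stopped by GF/B filtration with three ice-cold buffer washes, bound radioactivity by liquid scintillation counting; Ki from non-linear regression and Cheng-Prusoff equation.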

[17] = target: 5-hydroxytryptamine receptor 7 (Homo sapiens, UniProt P34969); assay: Displacement of [3H]5-CT from human 5HT7 expressed in HEK293 cells; format: cell-based
Sequence of 5-hydroxytryptamine receptor 7 (P34969 whole entry): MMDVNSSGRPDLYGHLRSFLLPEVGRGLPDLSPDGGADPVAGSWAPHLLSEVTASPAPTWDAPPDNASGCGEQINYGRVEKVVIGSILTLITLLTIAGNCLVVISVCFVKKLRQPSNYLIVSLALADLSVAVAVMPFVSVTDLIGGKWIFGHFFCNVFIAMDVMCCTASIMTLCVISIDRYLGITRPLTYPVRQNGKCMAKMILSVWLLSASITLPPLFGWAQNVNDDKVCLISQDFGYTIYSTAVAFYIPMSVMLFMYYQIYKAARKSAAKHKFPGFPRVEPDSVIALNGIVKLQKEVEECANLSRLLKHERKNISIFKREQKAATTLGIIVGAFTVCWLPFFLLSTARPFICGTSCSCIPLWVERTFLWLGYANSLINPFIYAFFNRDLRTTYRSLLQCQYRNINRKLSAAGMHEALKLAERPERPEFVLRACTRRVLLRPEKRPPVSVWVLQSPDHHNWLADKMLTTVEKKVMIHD
Procedure, shortened: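 HEK293 cells stably transfected with human 5-HT7(b) cDNA; membranes (10 µg protein) incubated 1 h at 37 °C in 50 mM Tris-HCl pH 7.4 with 4 mM MgCl2, 0.1 mM pargyline, 0.1% ascorbic acid, 0.5 nM [3H]-5-CT and 7–9 test concentrations in triplicate; 10 µM 5-HT defines nonspecific binding. GF/B filtration, scintillation counting; Ki via Cheng-Prusoff from ≥3 experiments.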

[18] = test system: Mus musculus; assay: Antidepressant activity in Swiss Albino mouse assessed as immobility time during final 4 mins of 6 mins session at 0.1 mg/kg administered 30 mins before the test by forced-swimming test; format: functional; procedure, shortened: as §2
[19] = test system: Mus musculus; assay: Antidepressant activity in Swiss Albino mouse assessed as immobility time during final 4 mins of 6 mins session at 0.3 mg/kg administered 30 mins before the test by forced-swimming test; format: functional; procedure, shortened: as §2
[20] = test system: Mus musculus; assay: Antidepressant activity in Swiss Albino mouse assessed as immobility time during final 4 mins of 6 mins session at 1 mg/kg administered 30 mins before the test by forced-swimming test; format: functional; procedure, shortened: as §2
[21] = test system: Mus musculus; assay: Effect on locomotor activity in Swiss Albino mouse assessed as number of crossings in 6 mins at 0.3 mg/kg administered 30 mins before the test; format: functional; procedure, shortened: as §1
[22] = test system: Mus musculus; assay: Effect on locomotor activity in Swiss Albino mouse assessed as number of crossings in 30 mins at 0.3 mg/kg administered 30 mins before the test; format: functional; procedure, shortened: as §1
[23] = test system: Mus musculus; assay: Effect on locomotor activity in Swiss Albino mouse assessed as number of crossings in 6 mins at 1 mg/kg administered 30 mins before the test; format: functional; procedure, shortened: as §1
[24] = species on record: Mus musculus; conditions: Swiss Albino, 5 mg/kg
[25] = species on record: Mus musculus; conditions: Swiss Albino, 2.5 mg/kg
[26] = species on record: Mus musculus; conditions: Swiss Albino, 5 mg/kg; remark: listed apart in the source
[27] = species on record: Mus musculus; conditions: Swiss Albino, 2.5 mg/kg; remark: listed apart in the source
[28] = species on record: Mus musculus; conditions: Swiss Albino, 5 mg/kg; remark: listed apart in the source
[29] = species on record: Mus musculus; conditions: Swiss Albino, 5 mg/kg; remark: listed apart in the source
[30] = species on record: Mus musculus; conditions: Swiss Albino, 5 mg/kg; remark: listed apart in the source
[31] = species on record: Mus musculus; conditions: Swiss Albino, 2.5 mg/kg; remark: listed apart in the source
[32] = species on record: Mus musculus; conditions: Swiss Albino, 5 mg/kg; remark: listed apart in the source
[33] = species on record: Mus musculus; conditions: Swiss Albino, 2.5 mg/kg; remark: listed apart in the source
[34] = test system: Mus musculus; assay: Anxiolytic activity in Swiss Albino mouse assessed as number of punished crossings for 60 secs at 2.5 mg/kg administered 30 mins before the test by four-plate test; format: functional
Procedure, shortened: (§5)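 Male Albino Swiss mice (24–28 g), compound suspended in 1% aqueous Tween 80, given ip (10 ml/kg). Mouse placed in box with four metal floor plates, 15 s exploration, then floor electrified (120 V, 0.5 s) at each plate-to-plate crossing, no new shock for 3 s. Punished crossings counted over 60 s. n = 9-10/group; one-way ANOVA then Dunnett's test.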

[35] = test system: Mus musculus; assay: Anxiolytic activity in Swiss Albino mouse assessed as number of punished crossings for 60 secs at 1.25 mg/kg administered 30 mins before the test by four-plate test; format: functional; procedure, shortened: as §5
[36] = test system: Mus musculus; assay: Antidepressant activity in Swiss Albino mouse assessed as immobility time during final 4 mins of 6 mins session at 5 mg/kg administered 30 mins before the test by forced-swimming test; format: functional; procedure, shortened: as §2
[37] = test system: Mus musculus; assay: Antidepressant activity in Swiss Albino mouse assessed as immobility time during final 4 mins of 6 mins session at 1.25 mg/kg administered 30 mins before the test by forced-swimming test; format: functional; procedure, shortened: as §2
[38] = test system: Mus musculus; assay: Antidepressant activity in Swiss Albino mouse assessed as immobility time during final 4 mins of 6 mins session at 2.5 mg/kg administered 30 mins before the test by forced-swimming test; format: functional; procedure, shortened: as §2

CN(C)CCCN1c2ccccc2CCc2ccccc21 [IMIPRAMINE]
Activity [1]: 314.9
Activity [2]: 625.3
Activity [3]: 149.1 s
Activity [4]: 107.8 s
Activity [5]: 876.8

O=C1CCCC(=O)N1C1CCC(N2CCN(c3cccc(C(F)(F)F)c3)CC2)CC1 (trans isomer)
Activity [6]: 374.3
Activity [7]: 1.3
Activity [8]: 2.4
Activity [9]: 3
Activity [10]: 2.6
Activity [11]: 4.2
Activity [12]: 3.9
Activity [13]: 3.9
pKi [14]: 8.59
pKi [15]: < 5.30
pKi [16]: 7.07
pKi [17]: 5.92
Activity [18]: 128.3 s
Activity [19]: 70.1 s
Activity [20]: 77.7 s
Activity [21]: 208.2
Activity [22]: 537.7
Activity [23]: 121.6
deltaT [24]: -1.5 °C
deltaT [25]: -0.5 °C
deltaT [26]: -1.3 °C
deltaT [27]: -0.3 °C
deltaT [28]: -1.2 °C
deltaT [29]: -1.2 °C
deltaT [30]: -1.6 °C
deltaT [31]: -0.7 °C
deltaT [32]: -1.5 °C
deltaT [33]: -0.5 °C

CC1(C)CC(=O)N(C2CCC(N3CCN(c4cccc(C(F)(F)F)c4)CC3)CC2)C(=O)C1 (stereo not given)
Activity [6]: 535.3
Activity [34]: 4.6
Activity [11]: 4.6
Activity [35]: 4.4
Activity [36]: 113.3 s
pKi [16]: 6.57
pKi [17]: 6.66
Activity [37]: 150.4 s
Activity [38]: 98.2 s
Activity [21]: 212
Activity [22]: 630.1
Activity [23]: 211.7
